Most compounds without a hit are left out; they make up all but 5.8% or so of the library.
ROMK mod: ROMK potassium channel modulators, primary screen, cell-based, thallium flux, MLSMR library; actives 2% (n = 130,000); B-score at 10 µM; Tet-inducible ROMK, thallium flux fluorescence; actives lie on both sides; ATP-sensitive inward rectifier potassium channel 1 (Homo sapiens), P48048;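 active means signal ratio slope over the read window, or its plate-corrected B-score, at least 3 SD from the plate mean, either direction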;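 further: B-score of the F/F0 ratio slope over 7 to 12 s after thallium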
14-3-3 Bad PPI: inhibitors of 14-3-3 zeta/Bad binding, primary screen, biochemical, TR-FRET, bovine 14-3-3 zeta; 14-3-3 protein zeta/delta (Bos taurus), P63103; TR-FRET 14-3-3zeta/Dy647-pBad peptide displacement, 1 h; inhibition, % at 21.7 µM; actives 0.71% (n = 220,000); AID 781, 2007;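 active means inhibition above about 70%, limit read from the data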;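 further: 0% = full 14-3-3 plus peptide FRET controls and 100% = background without 14-3-3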
RBBP9 inhibitor: human RBBP9 inhibitors, primary screen, biochemical, fluorescence polarization, FP-Rh probe, HTS; actives 0.2% (n = 220,000); recombinant RBBP9; inhibition, % at 7.94 µM;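 active means inhibition above the campaign mean of all tested compounds plus 3 SD, cut at about 14% in these data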;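 further: plate controls were DMSO wells with RBBP9 for no effect and wells lacking RBBP9 protein for full effect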
Target sequence (O75884 whole entry, looked up): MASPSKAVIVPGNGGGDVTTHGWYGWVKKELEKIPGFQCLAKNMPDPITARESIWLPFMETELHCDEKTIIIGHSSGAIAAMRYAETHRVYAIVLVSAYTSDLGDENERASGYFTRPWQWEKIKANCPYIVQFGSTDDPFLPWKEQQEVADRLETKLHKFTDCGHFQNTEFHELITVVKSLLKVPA
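Test system: recombinant human RBBP9; Timing: 30 min then 45 min, 25 °C; Detection: fluorescence polarization; Control set: RBBP9 with DMSO as uninhibited control, no-protein wells as full inhibition; Compound dosing: one concentration, 7.94 µM nominal, 0.794% DMSO; Probe or stimulus: FP-Rh activity-based probe, 375 nM before mixing.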
Cl transport mod: KCC2 cotransporter modulators, thallium flux, primary screen, cell-based, HEK293 KCC2, FluoZin-2 fluorescence, MLSMR; AID 1456, 2008; KCC2 cells, thallium flux FluoZin-2 fluorescence; B-score of Tl+ flux slope (higher = more flux/activation; lower = inhibition) at 10 µM; actives 2.2% (n = 190,000);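 active means thallium flux slope and its plate-corrected score both differing from the plate sample mean at a set confidence after two filtering rounds, in either direction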;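 further: slope of fluorescence scaled to starting intensity during 10 to 20 s after thallium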
WT yeast gro inh: growth inhibition of WT strain, primary screen, mitochondrial fusion inhibitor project, WT and mutant strains, chemical genetic. mitochondrial fusion phenotypic screen. inhibition, % at 10 µM. actives 2.1% (n = 190,000). AID 1362, 2008; in the data active means inhibition above about 58%; tested in S. cerevisiae
p47phox inh: p47phox/p22phox peptide binding inhibitors, primary screen, biochemical, uHTS, NADPH oxidase regulatory subunit. fluorescence polarization, 2 h. inhibition, % at 24.7 µM. Neutrophil cytosol factor 1 (Homo sapiens), P14598. actives 0.53% (n = 220,000);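 active means inhibition above about 30%, limit read from the data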;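 further: 0% = p47phox with labelled peptide and 100% = labelled peptide alone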
Target sequence (P14598 whole entry, looked up): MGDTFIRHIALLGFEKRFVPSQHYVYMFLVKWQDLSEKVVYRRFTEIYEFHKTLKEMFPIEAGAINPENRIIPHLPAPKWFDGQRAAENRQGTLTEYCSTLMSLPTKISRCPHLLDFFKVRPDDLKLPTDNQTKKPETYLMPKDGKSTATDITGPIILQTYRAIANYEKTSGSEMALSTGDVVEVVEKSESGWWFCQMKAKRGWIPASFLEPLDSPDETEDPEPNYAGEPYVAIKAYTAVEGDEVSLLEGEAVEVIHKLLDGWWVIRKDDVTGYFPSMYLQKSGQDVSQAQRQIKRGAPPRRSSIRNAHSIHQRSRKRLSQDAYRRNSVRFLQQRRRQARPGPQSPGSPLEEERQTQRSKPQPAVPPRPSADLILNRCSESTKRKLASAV
* = called active by the depositor; . = no result given; [ ] = dose if it differs, or a comment.

SMILES | ROMK mod | 14-3-3 Bad PPI | RBBP9 inhibitor | Cl transport mod | WT yeast gro inh | p47phox inh
CCCc1cc(-c2n[nH]c(=S)n2CC(C)C)cs1 | -0.67 | -12 | -7 | 16* | 62* | -7
CCOC(=S)SCC(=O)Nc1nccs1 | -0.92 | -2 | 4 | 0.14 | 8 | 5
Cc1ccc(NC(=O)C2(c3ccccc3)CC2(Cl)Cl)cc1C (centres undefined) | . | -2 | -2 | 0.1 | 73* | -4
CN1CCN(Cc2cccc(Oc3ccccc3)c2)CC1 | -0.0098 | 70* | -2 | 0.042 | -8 | 0
O=C(Nc1cccc([N+](=O)[O-])c1)c1ccc2ccccc2c1O | . | -6 | -2 | -0.99 | . | 0
Cc1cc(NCc2ccccc2)nc(-c2ccccc2O)n1 | . | 0 | -7 | -0.13 | 62* | -14
O=C(NCC(=O)N(c1cccnc1)C(C(=O)NC1CCCC1)c1cccs1)c1ccco1 (centres undefined) | 0.44 | 1 | 0 | 0.36 | -4 | .
Cc1c(C(=O)N2CCCC2)sc(NC(=O)c2ccccc2)c1C#N | . | 78*[fluorescence artefact?] | -6 | 0.45 | 5 | -27
CCC(=O)NNc1ccc(Br)cc1 | -0.38 | 2 | -5 | -0.71 | 69* | 5
Cn1c(=O)c([N+](=O)[O-])c(NCCc2ccccc2)c2ccccc21 | . | -10 | -5 | -0.0049 | -5 | -8
CCOc1cc(CN2CCSCC2)ccc1O | . | 74* | 1 | 0.74 | 9 | 2
CCc1ccc(N(CC(=O)NCc2ccc(F)cc2)C(=O)c2csnn2)cc1 | 0.015 | -7 | 1 | -0.91 | 11 | 1
CC(C)(C)Sc1ccccc1S(=O)(=O)C(C)(C)C | . | 1 | 1 | -1.2 | . | 2
O=C1NN=C(c2ccc(Cl)cc2)CC1c1cccc(Br)c1 (centres undefined) | -1.5 | -6 | -5 | -3.2 | 77* | -6
Cc1ccc(OCC(=O)c2ccc(Cl)s2)c([N+](=O)[O-])n1 | -0.0068 | -9 | -3 | 0.57 | -11 | -20
CCOC(=O)COc1ccc2ccccc2c1/C=C/[N+](=O)[O-] | -1.7 | -8 | -10 | -0.34 | 86* | -9
Nc1nc(NCCCN2CCOCC2)nc(Nc2ccccc2F)c1[N+](=O)[O-] | . | -17 | -4 | -1.2 | . | -17
CC(=O)Nc1ccc(S(=O)(=O)N2CCN(CC3CC4C=CC3C4)CC2)cc1 (centres undefined) | 1.4 | 3 | -6 | 0.41 | -10 | -8
CCOC(=O)c1cc(-c2ccccc2)sc1NC(=O)CC(C)C | 1.3 | 74* | -8 | -0.32 | 7 | -3
Cc1cc2c3c(c1)C1(SCC(=O)N1c1ccc(F)cc1)C(=O)N3C(C)(C)CC2C (centres undefined) | -2.2 | -2 | -5 | -0.83 | 63* | 4
Cc1ccc(NC(=O)CN2C(=O)NC3(CCCc4ccccc43)C2=O)cc1S(=O)(=O)N1CCOCC1 (centres undefined) | 0.52 | -9 | 5 | -0.67 | 7 | 40*
Clc1ccc(-c2csc(-c3ccno3)n2)cc1 | -0.58 | -3 | -6 | 0.33 | . | 5
COCCNC(=O)/C(C#N)=C/c1ccc(OCc2ccccc2)cc1 | . | 1 | -5 | -0.6 | -1 | -9
CC(C)=CCN1CCN(Cc2cc(F)ccc2-n2nc(C)cc2C)CC1CCO (centres undefined) | -0.026 | -10 | -4 | 0.69 | 12 | -3
CCOC(=O)c1ccccc1NC(=O)N[C@@H](C)C(=O)OC | 2.3* | -8 | -4 | -3.4* | -27 | -7
SMILES | ROMK mod | 14-3-3 Bad PPI | RBBP9 inhibitor | Cl transport mod | WT yeast gro inh | p47phox inh
COc1cccc(Cn2c(=S)[nH]c3ccc(N4CCOCC4)cc3c2=O)c1 | -0.99 | 0 | -6 | 1.5 | -5 | 9
O=C(CN1CCN(c2ccccn2)CC1)N(c1ccccc1)c1ccc2ccccc2c1 | . | -15 | -3 | 0.8 | 63* | -5
CCOC(=O)C(CC)Sc1nc2c(cnn2-c2ccccc2)c(=O)[nH]1 (centres undefined) | . | 0 | -1 | . | 8 | -1
CCOC(=O)Cn1nc(C)c(NC(=O)c2ccc(Cl)c([N+](=O)[O-])c2)c1C | -1.6 | -7 | 1 | . | -15 | -8
CCOC(=O)C1C(=O)CC(C)(O)C(C(=O)OCC)C1c1ccc(OCC)cc1 (centres undefined) | . | -8 | -1 | -1.3 | 0 | -1
CC(=O)N1CCN(CC(=O)Nc2ccccc2Sc2ccccc2)CC1 | 0.066 | 10 | -13 | 0.41 | -1 | -28
CC(C)N1C(=O)/C(=C/c2nc3ccccc3c(=O)n2-c2ccccc2)c2ccccc21 | . | 77* | 3 | 0.0061 | -8 | -5
C#CCOCCOCCOCCNc1nc(N2CCN(C(=O)C(Cc3cc4ccccc4[nH]3)n3cc(C(N)Cc4ccc(O)cc4)nn3)CC2)nc(N2CCN(C(=O)C(Cc3cc4ccccc4[nH]3)n3cc(C(N)Cc4ccc(O)cc4)nn3)CC2)n1 (centres undefined) | . | -24 | -17 | 0.35 | -10 | 65*
COc1ccc2cnn(CCOc3cc(C)ccc3C(C)C)c(=O)c2c1OC | -1.5 | 9 | 4 | -0.62 | 71* | -3
C#CCn1c(=NC(=O)c2ccc(Br)s2)sc2cc(NC(C)=O)ccc21 | . | 71*[fluorescence artefact?] | -2 | -0.28 | -16 | 18
COC(=O)c1sccc1N(C)S(C)(=O)=O | 0.45 | -5 | -4 | -0.25 | -5 | -9
OCCN(Cc1ccccc1)Cc1cccc(Cl)c1Cl | . | 88* | -6 | -0.6 | 18 | 0
COc1cc(CN2CCN(c3ccc(C)cc3)CC2)cc([N+](=O)[O-])c1O | . | 83* | -5 | 0.62 | 4 | -6
c1cc2c3c(cccc3c1)C(N1CCN(C3=Nc4cccc5cccc3c45)CC1)=N2 | . | . | -3 | 0.51 | . | .
CCCn1c2c(c(O)c(C(=O)Nc3nccs3)c1=O)CCCC2 | . | -12 | 0 | -0.81 | 76* | -13
CCCCNC(=O)Nc1nnc(-c2ccc(OCC)cc2)o1 | -0.012 | 2 | -5 | 0.67 | 14 | -6
CC1CN(c2nnc(NC(=O)c3ccccc3)s2)CC(C)O1 (centres undefined) | 0.57 | -2 | -6 | 1.1 | -3 | -2
CCN(CC)S(=O)(=O)c1cc(NC(=O)Cn2ncc(Cl)c(Cl)c2=O)ccc1C | . | 28 | -8 | . | . | 0
Cc1ccc(NC(=O)c2ccccc2NS(=O)(=O)c2ccc(Cl)s2)cc1S(=O)(=O)N1CCOCC1 | -3.1* | 24 | -10 | -4.2* | 7 | -16
Cc1cc(C)cc(NC(=O)Nc2ccccc2N2CCCCC2)c1 | . | -5 | -2 | -1.3 | . | 0
Cc1ccc(C(=O)N2CCN(c3ccccc3Cl)CC2)cc1[N+](=O)[O-] | 0.57 | 7 | -6 | -1.7 | 76* | -6
COc1ccc(C2C3=C(Nc4ncnn42)c2ccccc2CCC3)cc1 (centres undefined) | . | . | -4 | -0.78 | 2 | .
Fc1cccc(/C=N/NC(=S)Nc2ccccc2Cl)c1 | 0.062 | -6 | -3 | 41* | 11 | -7

Bioassay records from PubChem BioAssay.
